TRPC6 activator: mouse TRPC6 channel activators, primary screen, cell-based, HEK293, membrane potential dye. Short transient receptor potential channel 6 (Mus musculus), Q61143. HEK293-TRPC6 membrane potential dye fluorescence; stronger effect = higher value. B-score at 10 µM. 0.13% of 310,000 active;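 active = B-score of the integrated fluorescence ratio above library mean plus 3 SD, and starting fluorescence ratio within library mean plus 5 SD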;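 also: higher score means more depolarization so channel activation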
TRPC4 block: inhibitors of mouse TRPC4 channel, primary screen, Fluo4 calcium, HEK293 TRPC4beta/mu-opioid cells; Short transient receptor potential channel 4 (Mus musculus), Q9QUQ5; DAMGO-evoked Fluo4 calcium flux; stronger effect = lower value; B-score at 10 µM; 0.39% of 300,000 active;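 active = B-score over 3 SD under the library average, no early fluorescence shift, positive overall ratio signal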
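Assay system: TRPC4beta/mu-opioid receptor HEK293 cell line; compound dosing: single concentration per test compound; detection: Fluo4 Ca2+ flux fluorescence; evaluation: per-well B score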
TRPC4 PAM: positive allosteric modulators of TRPC4, primary screen, cell-based, mouse TRPC4beta, HEK293 mu-opioid, Fluo-4 calcium | 0.42% of 310,000 active | Short transient receptor potential channel 4 (Mus musculus), Q9QUQ5 | B-score at 10 µM | DAMGO EC20, Fluo-4 Ca2+ flux; stronger effect = higher value;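 active = B-score of calcium response area above 5 SD of library B-scores, with initial fluorescence ratio within 5 SD of library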;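 also: B-score of integrated fluorescence ratio over time as area under calcium response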
TRPC4 act: activators of mouse TRPC4 channel, primary screen, Fluo4 calcium, HEK293 TRPC4beta/mu-opioid cells; Fluo4 calcium fluorescence; stronger effect = higher value; B-score at 10 µM; Short transient receptor potential channel 4 (Mus musculus), Q9QUQ5; 0.49% of 310,000 active;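 active = B-score above 5 SD of library B-scores, and initial fluorescence ratio not above library mean plus 5 SD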;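 also: positive B-score marks a calcium rise read as TRPC4 activation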
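system = HEK293 cells stably co-expressing mouse TRPC4beta and mu-opioid receptor | schedule = Fluo4 dye loading 45 min at room temperature, 110 s recording | measure = B-scored integrated calcium fluorescence ratio | signal = Fluo4 calcium-sensitive dye fluorescence, kinetic, 1 Hz baseline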
TRPC6 inhibitor: mouse TRPC6 channel inhibitors, primary screen, cell-based, HEK293, membrane potential dye. Short transient receptor potential channel 6 (Mus musculus), Q61143. ACh-evoked depolarization; stronger effect = lower value. B-score at 10 µM. 1.1% of 310,000 active;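 active = B-score under library mean minus 3 SD, initial fluorescence not abnormally high, positive integrated signal ratio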;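 also: B-score derived from integrated fluorescence ratio over the kinetic read; more negative B-score means stronger inhibition of depolarization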
* marks the source's active call; other numbers are inactive results. Sampled rows, rich in hits. Any-hit rate of the full collection: about 2.3%.

CCOC(=O)C(O)(c1ccc(NC(=S)NC(=O)c2ccc(Cl)cc2Cl)c(C)c1)C(F)(F)F (stereo unspecified) was read as TRPC6 activator inactive, TRPC4 block inactive, TRPC4 PAM 16*, TRPC4 act inactive and TRPC6 inhibitor inactive.
Screening N#CCCn1cc(C(=O)Nc2ccccc2Br)c(-c2ccc([N+](=O)[O-])cc2)n1 returned TRPC6 activator inactive, TRPC4 block inactive, TRPC4 PAM inactive, TRPC4 act inactive and TRPC6 inhibitor inactive.
Screening COC(=O)C(O)(c1ccc(NC(=S)NC(=O)c2ccc(Cl)cc2Cl)cc1)C(F)(F)F (stereo unspecified) returned TRPC6 activator inactive, TRPC4 block inactive, TRPC4 PAM inactive, TRPC4 act inactive and TRPC6 inhibitor inactive.
For COC(=O)C(=O)N1CC2(C)CNCC(C)(C1)C2=O the results were TRPC6 activator inactive, TRPC4 block inactive, TRPC4 PAM inactive, TRPC4 act inactive and TRPC6 inhibitor inactive.
COc1ccc(NC(=O)c2cn(CCC#N)nc2-c2cccc(Br)c2)cc1 was read as TRPC6 activator inactive, TRPC4 block inactive, TRPC4 PAM inactive, TRPC4 act inactive and TRPC6 inhibitor inactive.
Screening COc1cccc2cc(-c3cc(=O)oc4ccc(OC(=O)N(C)C)cc34)oc12 returned TRPC6 activator inactive, TRPC4 block inactive, TRPC4 PAM inactive, TRPC4 act inactive and TRPC6 inhibitor inactive.
For Oc1ccc2c3c1O[C@H]1c4oc5ccccc5c4C[C@@]4(O)[C@@H](C2)N(CC2CC2)CC[C@]314 the results were TRPC6 activator inactive, TRPC4 block -6*, TRPC4 PAM inactive, TRPC4 act inactive and TRPC6 inhibitor inactive.
For CCC(CO)NC(=O)C1C=C2c3cccc4[nH]cc(c34)CC2N(C)C1 (stereo unspecified) the results were TRPC6 activator inactive, TRPC4 block inactive, TRPC4 PAM inactive, TRPC4 act 73* and TRPC6 inhibitor inactive.
O=C(Cc1ccccc1)N1CCN(Cc2cccc(Br)c2)CC1 was read as TRPC6 activator inactive, TRPC4 block -5*, TRPC4 PAM inactive, TRPC4 act inactive and TRPC6 inhibitor inactive.
`CCN(CC)CC(=O)Nc1ccc(Cl)cc1C(=O)c1ccccc1` gave TRPC6 activator inactive, TRPC4 block -6*, TRPC4 PAM inactive, TRPC4 act inactive and TRPC6 inhibitor inactive.
For COc1ccc(CN2CCCC(C(=O)c3sccc3C)C2)cc1O (stereo unspecified) the results were TRPC6 activator inactive, TRPC4 block -7*, TRPC4 PAM inactive, TRPC4 act inactive and TRPC6 inhibitor inactive.
Cn1c(O)c(Cc2ccc(OCc3ccccc3)cc2)c(=O)n(C)c1=O was read as TRPC6 activator inactive, TRPC4 block inactive, TRPC4 PAM inactive, TRPC4 act inactive and TRPC6 inhibitor inactive.
CC[n+]1c(/C=C/C=C/c2ccc(N(C)C)cc2)sc2ccccc21 was read as TRPC6 activator inactive, TRPC4 block inactive, TRPC4 PAM inactive, TRPC4 act inactive and TRPC6 inhibitor inactive.
COc1ccc(C(CNC(=O)CCc2ccsc2)N(C)C)cc1 (stereo unspecified) was read as TRPC6 activator inactive, TRPC4 block inactive, TRPC4 PAM inactive, TRPC4 act 108* and TRPC6 inhibitor inactive.
`CN1CCN(c2ccc([N+](=O)[O-])c3cccnc23)CC1` gave TRPC6 activator inactive, TRPC4 block inactive, TRPC4 PAM 18*, TRPC4 act 64* and TRPC6 inhibitor inactive.
For OC(c1ccccc1)(c1ccc(Cl)cc1)C1CN2CCC1CC2 (stereo unspecified) the results were TRPC6 activator inactive, TRPC4 block inactive, TRPC4 PAM inactive, TRPC4 act inactive and TRPC6 inhibitor inactive.
Screening COC(=O)C(O)(c1ccc(NC(=S)NC(=O)c2ccc(Cl)cc2Cl)c(C)c1)C(F)(F)F (stereo unspecified) returned TRPC6 activator inactive, TRPC4 block inactive, TRPC4 PAM 32*, TRPC4 act inactive and TRPC6 inhibitor inactive.
`CN(C)CCn1cnc2ccccc21` gave TRPC6 activator inactive, TRPC4 block inactive, TRPC4 PAM 15*, TRPC4 act inactive and TRPC6 inhibitor inactive.
